How the values were obtained:
[1] = tested on: A549; assay: Induction of apoptosis in human A549 cells assessed as early apoptotic cells at 25 uM after 72 hrs by annexinV-APC/7-AAD staining based flow cytometry (reference value: 5.7%); assay type: functional
[2] = tested on: A549; assay: Cell cycle arrest in human A549 cells assessed as accumulation at G2 phase after 72 hrs by propidium iodide staining based flow cytometry; assay type: functional
[3] = tested on: A549; assay: Cell cycle arrest in human A549 cells assessed as accumulation at G1 phase at 25 uM after 72 hrs by propidium iodide staining based flow cytometry (reference value: 53.66%); assay type: functional
[4] = target: T1, Prostaglandin G/H synthase 1 (Bos taurus, UniProt O62664); assay: Inhibition of COX1 in calf endotheliocyte assessed as 6keto-PGF1alpha production pretreated for 20 mins followed by addition of 10 uM arachidonic acid as substrate for 20 mins by radioimmuno assay
T1 sequence (O62664 whole entry): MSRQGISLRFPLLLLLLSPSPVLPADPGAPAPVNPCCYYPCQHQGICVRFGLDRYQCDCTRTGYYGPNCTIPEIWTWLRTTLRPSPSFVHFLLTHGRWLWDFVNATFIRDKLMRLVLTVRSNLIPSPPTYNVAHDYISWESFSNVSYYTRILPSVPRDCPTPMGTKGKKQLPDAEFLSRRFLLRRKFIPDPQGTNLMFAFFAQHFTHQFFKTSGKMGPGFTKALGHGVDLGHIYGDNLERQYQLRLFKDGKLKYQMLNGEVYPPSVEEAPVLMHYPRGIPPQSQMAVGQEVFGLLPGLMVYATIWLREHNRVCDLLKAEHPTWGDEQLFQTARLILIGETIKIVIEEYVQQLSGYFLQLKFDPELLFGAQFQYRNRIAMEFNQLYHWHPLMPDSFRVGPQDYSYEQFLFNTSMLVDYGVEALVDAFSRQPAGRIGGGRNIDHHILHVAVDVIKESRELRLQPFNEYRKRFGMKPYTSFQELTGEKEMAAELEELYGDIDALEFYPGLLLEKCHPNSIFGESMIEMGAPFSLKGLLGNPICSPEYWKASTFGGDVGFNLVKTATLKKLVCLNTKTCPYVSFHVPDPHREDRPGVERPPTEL
Method in brief: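 Endothelial cells from neonatal calf thoracic aorta plated at 1.0×10^6 in DMEM with 10% FBS and grown 24 h at 37 °C in 5% CO₂. Compound or DMSO added for 20 min, then arachidonic acid (10 μM) for another 20 min. 6-keto-PGF1α in the medium quantified by radioimmunoassay. IC50 is the mean of four determinations.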

[5] = tested on: A549; assay: Induction of apoptosis in human A549 cells assessed as necrotic cells at 5 uM after 72 hrs by annexinV-APC/7-AAD staining based flow cytometry (reference value: 0.41%); assay type: functional
[6] = target: T2, Prostaglandin G/H synthase 2 (Rattus norvegicus, UniProt P35355); assay: Inhibition of COX2 in rat abdominal macrophages assessed as PGE2 production pretreated for 30 mins followed by addition of 10 uM arachidonic acid as substrate for 20 mins by EIA
T2 sequence (P35355 whole entry): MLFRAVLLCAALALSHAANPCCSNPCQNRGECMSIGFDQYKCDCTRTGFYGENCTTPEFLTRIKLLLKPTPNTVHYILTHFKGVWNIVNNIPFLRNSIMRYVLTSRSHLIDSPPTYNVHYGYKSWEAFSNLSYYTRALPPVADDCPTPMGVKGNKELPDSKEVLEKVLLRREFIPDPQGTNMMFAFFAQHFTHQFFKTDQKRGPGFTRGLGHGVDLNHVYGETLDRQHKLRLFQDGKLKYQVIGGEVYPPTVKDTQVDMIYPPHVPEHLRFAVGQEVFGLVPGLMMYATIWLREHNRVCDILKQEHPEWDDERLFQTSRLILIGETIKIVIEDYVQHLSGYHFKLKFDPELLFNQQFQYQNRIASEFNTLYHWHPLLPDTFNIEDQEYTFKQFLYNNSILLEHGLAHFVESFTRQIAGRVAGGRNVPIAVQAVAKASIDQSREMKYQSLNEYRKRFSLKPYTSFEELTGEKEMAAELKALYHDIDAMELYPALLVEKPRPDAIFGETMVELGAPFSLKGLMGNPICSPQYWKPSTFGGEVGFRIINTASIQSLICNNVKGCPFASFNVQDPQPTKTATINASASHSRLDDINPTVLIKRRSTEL

[7] = Antiproliferative activity against mouse B16F10 cells after 72 hrs by MTT assay; assay type: functional, cell-based; settings: B16-F10, 72 h
Method in brief: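 Cells seeded at 5×10^4/well, grown 24 h at 37 °C in 5% CO₂, then exposed to compounds dissolved in DMSO at a range of concentrations for 72 h. MTT (5 mg/mL in PBS) added for 4 h, then OD read at 570 nm. IC50 taken from dose-response curves, mean ± S.D. of three independent experiments.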

- IC50 [4]: 12.6 µM
- IC50 [6]: 180 nM
Compound: CS(=O)(=O)c1ccc(-c2nc(SCCCOC(=O)/C=C/c3ccc(O)c(O)c3)nn2-c2ccc(F)cc2)cc1
- Activity [1]: 37.2%
- Activity [2]: Dose-dependent effect
- Activity [3]: 47.29%
- Activity [5]: 2.14%
- IC50 [7]: 10.4 µM
